Values after ≈ are worked out from the molar mass of the structure shown. “Also recorded” adds a separate entry of the source.
Key:
[1] = In vitro cytotoxicity assay; assay type: cell-based; details: African green monkey, Vero cells, Vero IC50 cytotoxicity, MTT
[2] = system: third stage instar larvae of Aedes aegypti; assay: Larvicidal bioassay; assay type: in vivo; details: for larvicidal activity (in words): 24, 48 and 72 h exposure, 50-250 μg ml^−1
[3] = system: Vero cells; assay: In vitro cytotoxicity assay; assay type: cell-based; details: MTT
[4] = system: human blood cells (red blood cell suspension); assay: Haemolytic assay; assay type: cell-based
Outline: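 Fresh anticoagulated human blood spun 10 min at 2000 rpm; pellet resuspended in 0.9% NaCl to a 2% v/v red cell suspension. Cells incubated with test compound at 25, 50 or 100 μg ml−1 for 1 h at 37 °C, 5% CO2. Haemoglobin release read at 540 nm. Controls were 1% v/v NaOH for complete lysis and 0.9% NaCl for none. Percent haemolysis was calculated.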

[5] = system: Aedes aegypti larvae (midgut); assay: Histopathological analysis of larvae; assay type: in vivo; details: 72 h exposure
[6] = 24 h exposure, log probit analysis
[7] = 48 h exposure, log probit analysis
[8] = 72 h exposure, log probit analysis
[9] = Aedes aegypti, 24 h, 24 h exposure, log probit analysis
[10] = Aedes aegypti, 48 h, 48 h exposure, log probit analysis
[11] = Aedes aegypti, 72 h, 72 h exposure, log probit analysis
[12] = larvicidal LC50 used in QSAR training set, exposure time not given

SC1=NCN(/C=C/c2ccccc2)N1N=Cc1ccc(Br)cc1 [CA 10, 2-{[(4-Bromophenyl)methylidene]amino}-1-[(E)-2-phenylethenyl]-2,5-dihydro-1H-1,2,4-triazole-3-thiol]
IC50 [1]: 241 ± 0.01 µg/mL (≈ 622 µM) | LC90 [2, 6]: 210.414 ppm | LC90 [2, 7]: 172.096 ppm | LC90 [2, 8]: 122.913 ppm | LC50 [2, 9]: 156 µg/mL | LC50 [2, 10]: 121 µg/mL | LC50 [2, 11]: 50.3 µg/mL

CN(C)c1ccc(/C=C/C=NN2C(S)=NCN2/C=C/c2ccccc2)cc1 [CA 11, 2-({(2E)-3-[4-(Dimethylamino)phenyl]prop-2-en-1-ylidene}amino)-1-[(E)-2-phenylethenyl]-2,5-dihydro-1H-1,2,4-triazole-3-thiol]
IC50 [1]: 229 ± 0.02 µg/mL (≈ 607 µM)

2-(3-Methylphenyl)-5-[(E)-2-phenylethenyl]-5,6-dihydro[1,2,4]triazolo[5,1-b][1,3,4]thia diazole [CATD 4]
Vero IC50 cytotoxicity [3]: 252 ± 0.20 µg/mL | LC50 [2, 12]: 0.15 µM

NC(=S)NNC(=O)/C=C/c1ccc(N)cc1 [ACA 3, 2-[(2E)-3-(4-Aminophenyl)prop-2-enoyl]hydrazine-1-carbothioamide]
IC50 [1]: 254 ± 0.03 µg/mL (≈ 1070 µM)

Oc1ccc(C2=NN3C(=NCN3/C=C/c3ccccc3)S2)cc1O [CATD 3, 4-{5-[(E)-2-Phenylethenyl]-5,6-dihydro[1,2,4]triazolo[5,1-b][1,3,4]thiadiazol-2-yl}benzene-1,2-diol]
IC50 [1]: 270 ± 0.2 µg/mL (≈ 798 µM)

Cc1cccc(C2=NN3C(=NCN3/C=C/c3ccccc3)S2)c1 [CATD 2, 2-(3-Methylphenyl)-5-[(E)-2-phenylethenyl]-5,6-dihydro[1,2,4]triazolo[5,1-b][1,3,4]thiadiazole]
IC50 [1]: 218 ± 0.02 µg/mL (≈ 680 µM) | Hemolytic (%) ([4]; Conc. 25 PPM): 4.605% | Hemolytic (%) ([4]; Conc. 50 PPM): 5.367% | Hemolytic (%) ([4]; Conc. 100 PPM): 5.759% | larvicidal activity (in words) [2]: effectively showed larvicidal activity | LC90 [2, 6]: 311.453 ppm | LC90 [2, 7]: 241.010 ppm | LC90 [2, 8]: 179.532 ppm | LC50 [2, 9]: 187 µg/mL | LC50 [2, 10]: 132 µg/mL | LC50 [2, 11]: 86.6 µg/mL | histopathological findings in larvae [5]: severe lesions that primarily affected the midgut epithelium

(2E)-3-(4-Aminophenyl)-N′-(2,4-dinitrophenyl)prop-2-enehydrazide [ACA 4]
Vero IC50 cytotoxicity [3]: 328 ± 0.02 µg/mL | Hemolytic (%) ([4]; Conc. 25 PPM): 1.736% | Hemolytic (%) ([4]; Conc. 50 PPM): 2.122% | Hemolytic (%) ([4]; Conc. 100 PPM): 3.460% | larvicidal activity (in words) [2]: slow mortality; also recorded: effectively showed larvicidal activity | LC50 [2, 6]: 101.176 ppm | LC90 [2, 6]: 358.428 ppm | LC50 [2, 7]: 88.823 ppm | LC90 [2, 7]: 323.217 ppm | LC50 [2, 8]: 47.347 ppm | LC90 [2, 8]: 240.784 ppm | LC50 [2, 12]: 0.10 µM | histopathological findings in larvae [5]: severe lesions that primarily affected the midgut epithelium

CC(C)=CCc1c(O)cc(O)c2c1O[C@H](c1ccccc1)CC2=O [Glabranin, reference compound]
IC50 [1]: 252 ± 0.2 µg/mL (≈ 777 µM) | Hemolytic (%) ([4]; Conc. 25 PPM): 2.326% | Hemolytic (%) ([4]; Conc. 50 PPM): 4.713% | Hemolytic (%) ([4]; Conc. 100 PPM): 5.217% | LC90 [2, 6]: 311.453 ppm | LC90 [2, 7]: 241.010 ppm | LC90 [2, 8]: 179.532 ppm | LC50 [2, 9]: 258 µg/mL | LC50 [2, 10]: 199 µg/mL | LC50 [2, 11]: 140 µg/mL

2-{[(4-Chlorophenyl) methylidene] amino}-1-[(E)-2-phenylethenyl]-2,5-dihydro-1H-1,2,4-triazole-3-thiol [CA 1]
Vero IC50 cytotoxicity [3]: 309 ± 0.21 µg/mL | LC50 [2, 12]: 0.13 µM

O=[N+]([O-])c1ccc(C=NN2C(S)=NCN2/C=C/c2ccccc2)cc1 [CA 9, 2-{[(4-Nitrophenyl)methylidene]amino}-1-[(E)-2-phenylethenyl]-2,5-dihydro-1H-1,2,4-triazole-3-thiol]
IC50 [1]: 235 ± 0.05 µg/mL (≈ 665 µM)

COc1cc(C=NN2C(S)=NCN2/C=C/c2ccccc2)ccc1O [CA 7, 2-Methoxy-4-[({2-[(E)-2-phenylethenyl]-5-sulfanyl-2,3-dihydro-1H-1,2,4-triazol-1-yl}imino)methyl] phenol]
IC50 [1]: 295 ± 0.04 µg/mL (≈ 832 µM)

1-[(E)-2-Phenylethenyl]-2-{[(3,4,5-trimethoxy phenyl) methylidene] amino}-2,5-dihydro-1H-1,2,4-triazole-3-thiol [CA 5]
Vero IC50 cytotoxicity [3]: 223 ± 0.05 µg/mL

Nc1ccc(/C=C/C(=O)NNc2ccc([N+](=O)[O-])cc2[N+](=O)[O-])cc1 [ACA 1, (2E)-3-(4-Aminophenyl)-N′-(2,4-dinitrophenyl)prop-2-enehydrazide]
IC50 [1]: 285 ± 0.05 µg/mL (≈ 830 µM)

CC(=O)OCC(CCn1cnc2cnc(N)nc21)COC(C)=O [FMCV, Famciclovir, reference compound]
IC50 [1]: 270 ± 0.2 µg/mL (≈ 840 µM) | Hemolytic (%) ([4]; Conc. 25 PPM): 4.802% | Hemolytic (%) ([4]; Conc. 50 PPM): 6.448% | Hemolytic (%) ([4]; Conc. 100 PPM): 8.901% | LC90 [2, 7]: 241.010 ppm | LC90 [2, 8]: 179.532 ppm | LC50 [2, 9]: 248 µg/mL | LC50 [2, 10]: 203 µg/mL | LC50 [2, 11]: 139 µg/mL

— PMC8961603 (RSC Advances, 2022)
